Measurements published in ChEMBL document CHEMBL4680218, “Design and synthesis of tripeptidyl furylketones as selective inhibitors against the β5 subunit of human 20S proteasome” (Eur J Med Chem, 2020).
Calls of active or inactive are those of the source.

Experiments:
[1] = molecular target: T1, Proteasome Macropain subunit MB1 (Homo sapiens) (UniProt P28074); assay: Inhibition of chymotrypsin-like activity of human 20S proteasome beta5 subunit at 50 uM using Suc-LLVY-Glo as substrate incubated for 2 hrs followed by substrate addition and measured for 10 mins by bioluminescent assay relative to control; conditions: time 130.0 min
T1 sequence (whole entry): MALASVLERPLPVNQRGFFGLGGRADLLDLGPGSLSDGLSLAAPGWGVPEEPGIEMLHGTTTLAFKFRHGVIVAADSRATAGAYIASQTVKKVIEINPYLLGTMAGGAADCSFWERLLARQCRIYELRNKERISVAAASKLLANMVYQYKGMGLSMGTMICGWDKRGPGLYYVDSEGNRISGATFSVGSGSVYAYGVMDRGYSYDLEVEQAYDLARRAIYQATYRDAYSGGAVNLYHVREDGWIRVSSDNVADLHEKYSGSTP
How it was run: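 Human constitutive 20S proteasome (1 µg/mL) was incubated with compound for 2 h at 25 °C in 10 mM HEPES pH 7.6 with 1% DMSO final. Suc-LLVY-Glo substrate was then added, and luminescence was read over 10 min. Inhibition rate was calculated against the uninhibited signal.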

[2] = molecular target: T2, Proteasome Macropain subunit MB1 (Homo sapiens, UniProt P28074); assay: Inhibition of chymotrypsin-like activity of human 20S proteasome beta5 subunit using Suc-LLVY-Glo as substrate incubated for 2 hrs followed by substrate addition and measured for 10 mins by bioluminescent assay
T2 sequence (P28074 whole entry): T1 sequence (whole entry)
How it was run: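 Human constitutive 20S proteasome (1 μg/mL) was combined with compound serially diluted in 10 mM HEPES pH 7.6, with final DMSO 1% (v/v). After 2 h at 25 °C, Suc-LLVY-Glo (CT-L), Z-LRR-Glo (T-L) or Z-nLPnLD-Glo (C-L) reagent was added. Luminescence was read over 10 min, and IC50 was taken from inhibition rates.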

[3] = molecular target: T1, Proteasome Macropain subunit MB1 (Homo sapiens); assay: Reversible inhibition of human 20S proteasome beta5 subunit assessed as residual enzyme activity using Suc-LLVY-Glo as substrate preincubated for 2 hrs followed by compound washout and further incubated for 4 hrs followed by substrate addition and measured after 10 mins by bioluminescent assay relative to control
How it was run: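 Human 20S proteasome (8 μg/mL) was pre-incubated with inhibitor for 2 h at 25 °C. Samples were then washed five times in assay buffer on 100 kDa cut-off centrifugal filters (14,000 g, 5 min each) and recovered. After a further 4 h at 25 °C, Suc-LLVY-Glo was added and luminescence was read after 10 min. Unwashed samples held an extra 4 h served as the standard.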

[4] = molecular target: T1, Proteasome Macropain subunit MB1 (Homo sapiens); assay: Covalent binding affinity to human 20S proteasome beta5 subunit assessed as hemi-ketal formation using H2O-MeOH as mobile phase by HPLC analysis
[5] = molecular target: T1, Proteasome Macropain subunit MB1 (Homo sapiens); assay: Binding affinity to immobilized human 20S proteasome beta 5 subunit assessed as association rate constant by SPR analysis
How it was run: (§1)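 Purified human constitutive 20S proteasome was immobilised on a CM5 chip. Analyte was a 2-fold series from 25 to 1.56 µM in running buffer (10 mM phosphate, 2.7 mM KCl, 137 mM NaCl, 0.05% P20, 5% DMSO, pH 7.4). Flow was 30 µL/min, with 60 s association and 60 s dissociation. Responses were normalised by molecular weight, and kon/koff came from a 1:1 binding fit.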

[6] = molecular target: T1, Proteasome Macropain subunit MB1 (Homo sapiens); assay: Binding affinity to immobilized human 20S proteasome beta 5 subunit assessed as dissociation rate constant by SPR analysis; how it was run: as §1
[7] = molecular target: T2, Proteasome Macropain subunit MB1; assay: Binding affinity to immobilized human 20S proteasome beta 5 subunit by SPR analysis
How it was run: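 SPR used purified human 20S proteasome coupled to a CM5 chip. Analytes were 2-fold series from 25 to 1.56 μM in PBS-P running buffer (pH 7.4, 0.05% P20) with 5% DMSO, flowed at 30 μL/min with 60 s association and 60 s dissociation. Data were normalized by molecular weight and fitted to a 1:1 Langmuir model; KD is from the rate constants.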

A-375 = assay: Cytotoxicity against human A-375 cells assessed as reduction in cell viability after 72 hrs by Cell Titer-Glo assay; assay type: functional, cell-based; conditions: A-375, 72 h
How it was run: (§2)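 Cells were cultured in their respective media with 10% FBS, seeded from log phase at 1000 cells/well, and given compound after 18–24 h. After 72 h, an equal volume of CellTiter-Glo reagent was added and luminescence was read at 37 °C. IC50 came from dose-response curve fits; values are mean ± SD of three independent experiments, each in biological triplicate.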

BGC-823 = assay: Cytotoxicity against human BGC-823 cells assessed as reduction in cell viability after 72 hrs by Cell Titer-Glo assay; assay type: functional, cell-based; conditions: BGC-823, 72 h; how it was run: as §2
HeLa = assay: Cytotoxicity against human HeLa cells assessed as reduction in cell viability after 72 hrs by Cell Titer-Glo assay; assay type: functional, cell-based; how it was run: as §2
A549 = assay: Cytotoxicity against human A549 cells assessed as reduction in cell viability after 72 hrs by Cell Titer-Glo assay; assay type: functional, cell-based; conditions: A549, 72 h; how it was run: as §2
[8] = Cytotoxicity against human PC3M1E8 cells assessed as reduction in cell viability after 72 hrs by Cell Titer-Glo assay; assay type: functional, cell-based; conditions: PC3M1E8, 72 h; how it was run: as §2
HCT-116 [9] = assay: Cytotoxicity against human HCT-116 cells assessed as reduction in cell viability after 72 hrs by Cell Titer-Glo assay; assay type: functional, cell-based; conditions: HCT-116, 72 h; how it was run: as §2
HEK293 = assay: Cytotoxicity against human HEK293 cells assessed as reduction in cell viability after 72 hrs by Cell Titer-Glo assay; assay type: cell-based; conditions: HEK293, 72 h; how it was run: as §2
HT-29 = assay: Cytotoxicity against human HT-29 cells assessed as reduction in cell viability after 72 hrs by Cell Titer-Glo assay; assay type: functional, cell-based; conditions: HT-29, 72 h; how it was run: as §2
HCT-116 [10] = assay: Cell cycle arrest in human HCT-116 cells assessed as accumulation at G1 phase at 1 uM after 24 hrs by propidium iodide staining based flow cytometric analysis (reference value: 29%); assay type: functional
HCT-116 [11] = assay: Cell cycle arrest in human HCT-116 cells assessed as accumulation at S phase at 1 uM after 24 hrs by propidium iodide staining based flow cytometric analysis (reference value: 50%); assay type: functional
HCT-116 [12] = assay: Cell cycle arrest in human HCT-116 cells assessed as accumulation at G2/M phase at 1 uM after 24 hrs by propidium iodide staining based flow cytometric analysis (reference value: 21%); assay type: functional
[13] = Cmax in Sprague-Dawley rat at 5 mg/kg, iv measured up to 48 hrs by LC-MS/MS analysis; assay type: ADME, organism-based; design: route intravenous, dose 5 mg/kg, time <=48; conditions: in vivo
How it was run: (§3)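 Male Sprague-Dawley rats, three per group, fasted 12 h, then given a single intravenous dose of 5 mg/kg in 8% ethanol, 2% Tween 80 and 90% sterile water. Blood was drawn from the venous plexus at the inner canthus into heparin tubes at 5, 15 and 30 min and at 1, 2, 4, 8, 24, 32 and 48 h. Plasma was quantified by LC-MS/MS against an internal standard.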

[14] = AUC(0 to t) in Sprague-Dawley rat at 5 mg/kg, iv measured up to 48 hrs by LC-MS/MS analysis; assay type: ADME, organism-based; design: route intravenous, dose 5 mg/kg, time <=48; conditions: in vivo; how it was run: as §3
[15] = Half life in Sprague-Dawley rat at 5 mg/kg, iv measured up to 48 hrs by LC-MS/MS analysis; assay type: ADME, organism-based; conditions: in vivo; how it was run: as §3
[16] = MRT in Sprague-Dawley rat at 5 mg/kg, iv measured up to 48 hrs by LC-MS/MS analysis; assay type: ADME, organism-based; conditions: in vivo; how it was run: as §3
[17] = Clearance in Sprague-Dawley rat at 5 mg/kg, iv measured up to 48 hrs by LC-MS/MS analysis; assay type: ADME, organism-based; conditions: in vivo; how it was run: as §3
[18] = Volume of distribution at steady state in Sprague-Dawley rat at 5 mg/kg, iv measured up to 48 hrs by LC-MS/MS analysis; assay type: ADME, organism-based; conditions: in vivo, read-out: Vdss; how it was run: as §3
[19] = Toxicity in BALB/c athymic nude mouse xenografted with human HCT-116 cells assessed as reduction in body weight at 10 mg/kg, iv administered twice a week for 28 days; assay type: organism-based; conditions: in vivo, 672 h, time 28 day
How it was run: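 Male nude mice had 1 × 10^7 HCT-116 cells in serum-free RPMI 1640 implanted subcutaneously in the right flank. At ~300 mm³ (about day 10) they were randomized, n=3/group. Dosing was by tail vein twice weekly (D1/D4) for four weeks: 10 mg/kg in 8% ethanol/2% Tween 80/90% water, or 5 mg/kg in 10% sulfobutylether-β-cyclodextrin, 10 mmol/L citrate pH 3.5. Caliper volume (length × width²)/2 and body weight were measured twice weekly.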

[20] = molecular target: T1, Proteasome Macropain subunit MB1 (Homo sapiens); assay: Covalent binding affinity to human 20S proteasome beta5 subunit assessed as compound-tryptic digest TTTLAFKFR peptide adduct formation at 10 uM incubated for 2 hrs measured after overnight incubation with trypsin by LC-MS/MS analysis
How it was run: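 Purified human 20S proteasome (4 nM) was incubated with 10 μM inhibitor for 2 h at room temperature, then quenched and denatured with acetonitrile. Trypsin (1:50) digestion ran overnight at 37 °C, followed by C18 desalting. Nano-LC-MS/MS used a 0.1% formic acid water/acetonitrile gradient. Adducts were searched against UniProt at ±10 ppm precursor and ±0.02 Da fragment tolerance, allowing 2 missed cleavages.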

[21] = molecular target: T1, Proteasome Macropain subunit MB1 (Homo sapiens); assay: Covalent binding affinity to human 20S proteasome beta5 subunit assessed as methyl hemi-ketal formation using H2O-CH3CN as mobile phase by HPLC analysis

- inhibition [1]: > 50%
- IC50 [2]: 0.18 µM
- Activity [3]: < 30%
- Activity [4]: 27%
- Ka [5]: 4210 M⁻¹ s⁻¹
- Kdiss [6]: 0.0192 s⁻¹
- Kd [7]: 4.8 µM
- Cmax [13]: 2.01 µg/mL
- AUC(0-t) at 48 h [14]: 0.68 µg·h/mL
- half-life [15]: 13.8 min
- MRT [16]: 20.2 min
- clearance [17]: 2 L/h/kg
- Vd [18]: 0.66 L/kg
- Activity [20]: inactive
- Activity [21]: inactive
SMILES: COC[C@H](NC(=O)[C@H](CC(=O)NCC(C)(C)C)NS(=O)(=O)c1ccc(C)cc1)C(=O)N[C@@H](CC(C)C)C(=O)c1ccco1
- IC50 (A-375): 0.88 µM
- IC50 (BGC-823): 0.77 µM
- IC50 (HeLa): 0.67 µM
- IC50 (A549): 1.3 µM
- IC50 [8]: 0.57 µM
- IC50 (HCT-116 [9]): 0.28 µM
- IC50 (HEK293): > 50 µM
- IC50 (HT-29): 0.73 µM
- Activity (HCT-116 [10]): 9%
- Activity (HCT-116 [11]): 14%
- Activity (HCT-116 [12]): 77%
- Activity [19]: Non-Toxic
